S100A4 MyoIIA: blocks human S100A4 binding to myosin IIA peptide; inhibition, % at 10.7 µM; P26447; S100A4/TAMRA-MyoIIA peptide fluorescence polarization; hit rate 0.14% among 360,000;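 active means mean inhibition of at least 70% across replicates, with every replicate also reaching that level; inconclusive means mean inhibition reaches 70% but some replicates fall short; inactive means mean inhibition below 70%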
Target sequence (P26447 whole entry, looked up): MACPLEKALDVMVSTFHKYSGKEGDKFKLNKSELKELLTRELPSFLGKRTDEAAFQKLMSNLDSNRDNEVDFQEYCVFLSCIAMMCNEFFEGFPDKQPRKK
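assay system = human S100A4 monomer with TAMRA-labelled myosin IIA peptide | also added = labelled myosin peptide probe, 5 nM | incubation = 5 min between mix addition and reading | control set = DMSO and TFP controls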
AF4-AF9 inh: blocks AF4 peptide binding to human AF9; hit rate 0.47% among 350,000; inhibition, % at 10 µM; AlphaScreen, biotin-AF4 peptide binding to FLAG-AF9; AID 651704; P42568;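 active means every replicate reaching a set inhibition limit, whatever the replicate mean, cut at about 25% in these data; inconclusive means mean inhibition reaches that limit but some replicates miss it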;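 further: 0% = plate neutral control median and 100% = total signal loss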
SIRT5 block: inhibitors of human sirtuin-5 desuccinylase; inhibition, % at 15 µM; Purified SirT5, succinyl-peptide AMC, trypsin-coupled fluorescence; AID 652115; hit rate 1.1% among 330,000; Q9NXA8; in the data active means inhibition above about 15%; inconclusive means no clear call, values can overlap the other calls
Target sequence (Q9NXA8 whole entry, looked up): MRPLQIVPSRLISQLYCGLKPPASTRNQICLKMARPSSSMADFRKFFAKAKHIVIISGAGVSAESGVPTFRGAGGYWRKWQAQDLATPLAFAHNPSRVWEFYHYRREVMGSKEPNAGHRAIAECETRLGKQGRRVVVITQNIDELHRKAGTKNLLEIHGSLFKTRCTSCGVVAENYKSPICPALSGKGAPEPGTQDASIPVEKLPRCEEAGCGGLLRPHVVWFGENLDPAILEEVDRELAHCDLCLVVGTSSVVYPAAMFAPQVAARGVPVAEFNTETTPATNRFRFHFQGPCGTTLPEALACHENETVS
CaV13 ICDI inh: Disruptors of the CACNA1D IQ motif to Ca2+-dependent inactivation inhibitor domain association, primary screening, Förster resonance energy transfer in intact living … | HEK cells, CFP/YFP FRET ICDI-IQ, plate reader, 10 min; percent FRET-ratio fall versus neutral wells | hit rate 0.098% among 340,000 | inhibition, % at 12.3 µM;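 active means mean replicate inhibition of at least 30% and at least 1% of replicates passing that level; inconclusive means only one of the two criteria is met; inactive means neither criterion is met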;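 further: 0% = median of the neutral control wells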
DENV2 CPE rescue: inhibitors of DENV2 cytopathic effect; AID 651640; hit rate 1.7% among 350,000; CPE inhibition, % at 9.99 µM; DENV2-infected cells, cytopathic effect rescue, plate reader; in the data active means CPE inhibition above about 20%, passing the limit was not always enough; inconclusive means no clear call, values can overlap the other calls; tested in BHK-21 cells;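 further: 0% = median of neutral control wells and 100% = median of positive control wells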
* marks the source's active call; other numbers are inactive results; ? = inconclusive; / = not tested or not shown. A selection: hits, their analogues and other compounds. The true share with any hit is near 2.7%.

SMILES	S100A4 MyoIIA	AF4-AF9 inh	SIRT5 block	CaV13 ICDI inh	DENV2 CPE rescue
COCC(=O)N(C)C[C@@H]1Oc2ncc(C#CC3(O)CCCC3)cc2C(=O)N([C@@H](C)CO)C[C@H]1C	8	-1	-1	/	41*
COCC(=O)N(C)C[C@@H]1Oc2cc(C#CCN(C)C)ccc2S(=O)(=O)N([C@@H](C)CO)C[C@@H]1C	-35	-3	1	/	-3
O=C1S/C(=C\C=C\c2ccco2)C(=O)N1c1ccc(O)cc1	-15	18	5	-3	1
O=C(O)c1ccc(OCc2ccc(C(=O)O)o2)cc1	0	-2	-2	-4	19
COc1ccc(OC)c(NC(=O)Nc2nc(C(N)CCc3ccccc3)cs2)c1 (configuration not stated)	0	28*	/	-4	-10
COc1ccc2c3c([nH]c2c1)[C@H](CO)N(C(=O)c1ccc(F)cc1)CC31CN(Cc2cccnc2)C1	-28	3	0	/	45*
C[C@@H]1CN([C@@H](C)CO)C(=O)c2c(c3ccccc3n2C)-c2ccccc2CO[C@H]1CN(C)Cc1cccc(O)c1	14	7	0	/	25*
C[C@@H]1CN([C@H](C)CO)C(=O)Cc2cc(NS(=O)(=O)c3ccc(F)cc3)ccc2O[C@@H]1CN(C)S(C)(=O)=O	-13	-2	0	/	31*
COC(=O)C[C@H]1CC[C@@H]2[C@@H](COc3ccc(NC(=O)NC(C)C)cc3C(=O)N2C)O1	/	1	/	/	/
COc1ccc(C)cc1N(C)C(=O)Cc1c(C(=O)O)n(C)c2ccccc12	-5	0	29*	-2	-12
COc1cc(Nc2ncc3c(n2)CCN(C(=O)Nc2ccc(C(C)C)cc2)C3)cc(OC)c1OC	-5	6	18*	-9	-9
C[C@H]1CN=C(Nc2ccccc2)N1CCC1CCCCC1	-5	4	22*	-9	-5
O=C(C1CC1)N1CC2(C1)[C@H](c1ccccc1)[C@H](CO)N2Cc1ccccc1F	-1	0	1	/	3
C/C(=N\NC(=O)C1CC1(c1ccccc1)c1ccccc1)c1cccc([N+](=O)[O-])c1 (configuration not stated)	-3	-25	15*	-3	?
CCOc1ccc(C(=O)c2cc3ccc(O)cc3oc2=O)cc1	-1	0	1	90*	0
Cc1c(Cl)cccc1NC(=O)CC1Sc2ccccc2NC1=O (configuration not stated)	2	-2	-6	-4	1
CCCCCCc1ccc(N2C[C@H](CCCCC)[C@@H](CC(=O)NCc3ccc(OC)cc3)C2=O)cc1	-3	-12	0	-5	95*
Cc1ccc(S(=O)(=O)Nc2cccc3c2O[C@H](CN(C)S(=O)(=O)c2ccc(Cl)cc2)[C@H](C)CN([C@@H](C)CO)C3=O)cc1	/	/	-3	/	-8
CNC(=O)C[C@H]1CC[C@@H]2[C@H](COc3ccc(NC(=O)c4cscn4)cc3C(=O)N2C)O1	/	/	/	/	29*
CC(=O)c1ccc(N2CCN(C(=O)Cc3n[nH]c(=O)c4ccccc34)CC2)cc1	-1	1	16*	-5	1
COc1ccc2c3c([nH]c2c1)[C@@H](CO)N(C(=O)c1cccnc1)CC31CCN(Cc2ccccc2)CC1	-50	2	3	/	-25
O=S(=O)(c1ccc(F)cc1)N1CCCCN2[C@H](CO)[C@@H](c3ccc(-c4ccccc4F)cc3)[C@H]2C1	2	2	22*	/	-3
Cc1cccc(S(=O)(=O)N(C)C[C@@H]2OCc3cn(nn3)CCCC(=O)N([C@H](C)CO)C[C@@H]2C)c1	11	0	-4	/	2
Cc1noc(C)c1C(=O)N(C)C[C@@H]1OCc2ccccc2-c2c(n(C)c3ccccc23)C(=O)N([C@@H](C)CO)C[C@H]1C	2	-3	1	/	1
CCc1c(C2CC2)ncn1Cc1cccc(-c2ccccc2)c1	-1	21	0	-11	20*
SMILES	S100A4 MyoIIA	AF4-AF9 inh	SIRT5 block	CaV13 ICDI inh	DENV2 CPE rescue
COc1ccc(-c2ccc3c(c2)[C@@H]2[C@@H](CCN2C(=O)c2ccc4c(c2)OCO4)[C@@H](CO)N3C)cc1	-1	3	6	/	-20
CN1CC(=O)Nc2ccccc2C1=O	-1	1	-2	-6	-6
CCOc1ccc2nc(NCCNC(=O)CC)c(C#N)cc2c1	/	/	/	33*	/
O=C(C[C@@H]1C[C@@H]2c3cc(NC(=O)Cc4ccncc4)ccc3O[C@@H]2[C@H](CO)O1)NCc1ccc2c(c1)OCO2	9	-2	1	/	-4
O=C(Nc1ccc2c(c1)OCCO2)C(c1ccnc2ccccc12)N1CCN(c2ccc(C(F)(F)F)cn2)CC1 (configuration not stated)	1	-3	-2	-5	0
CN1C(=O)c2cc(NS(C)(=O)=O)ccc2OC[C@H]2O[C@H](CC(=O)NCc3ccc(-c4ccccc4)cc3)CC[C@@H]21	/	/	5	/	4
C[C@H](NC(=O)[C@@H]1[C@@H](CO)[C@@H]2Cn3c(cccc3=O)[C@H]1N2Cc1ccccc1)c1ccccc1	8	-2	19*	/	-6
CCCc1c(C(=O)OCC)[nH]c2c1C(=O)CCC2	11	-2	29*	-4	1
C[C@@H]1CN([C@@H](C)CO)C(=O)c2cc(NC(=O)Cc3ccccc3)ccc2O[C@@H](C)CCCCO[C@H]1CN(C)Cc1ccccc1	-11	4	0	/	10
NC(=O)c1cc(C(=O)c2ccc(Cl)cc2Cl)c[nH]1	0	-10	-2	-2	33*
C[C@H]1CN([C@@H](C)CO)C(=O)c2cc(-c3cccnc3)cnc2O[C@H]1CN(C)C	-5	-4	4	/	73*
O=C(CCN1CCCCC1)NCC[C@H]1CC[C@@H](NS(=O)(=O)c2cccc(F)c2)[C@H](CO)O1	-3	0	-1	/	-4
C[C@H](CO)N1C[C@H](C)[C@@H](CN(C)C(=O)CN(C)C)Oc2cc(C#Cc3ccccc3)ccc2S1(=O)=O	-2	17	-3	/	12
C[C@H]1CCCCO[C@H](CN(C)C(=O)Nc2ccccc2)[C@@H](C)CN([C@@H](C)CO)C(=O)c2cc(NS(=O)(=O)c3cn(C)cn3)ccc2O1	2	-6	14	/	10
O=C(C(=O)N1CCC(CNC(=O)c2sc3ccccc3c2Cl)CC1)c1cccs1	6	-1	/	-9	-1
